SDO1 yeast rescue – restores growth of sdo1-depleted yeast | S. cerevisiae sdo1-depleted JHY4D growth rescue, OD600 30 h; active compounds read high; pdr5 snq2 efflux-pump mutant strain | z-score at 10 µM | actives 0.21% (n = 140,000);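 active = z-score above 3 at both the 24 hr and the 30 hr optical density reads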;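 note: z-score against mean and SD of all compound wells on the same plate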
Yeast growth inh – reduces growth of yeast BB579 in restrictive medium | S. cerevisiae BB579 growth, OD615, 48 h | inhibition, % at 10 µM | actives 0.51% (n = 140,000) | AID 804;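 active = inhibition above a set limit, 3 SD over the mean compound inhibition, cut at about 44% in these data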
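System: Saccharomyces cerevisiae DeaD strain BB579, replicative lifespan model yeast | Buffer or medium: Restrictive glucose-based CSMM-D medium | Times: 4 h preincubation and 48 h exposure at 30 °C | Detection: OD615 turbidity measurement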
Yeast life ext – yeast lifespan extension; S. cerevisiae growth with nicotinamide, OD615; deaD strain in restrictive glucose medium; inhibition of the nicotinamide effect, % at 10 µM; actives 0.68% (n = 130,000); AID 775;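 active = inhibition above a set limit, placed 3 SD over the median of all compounds, cut at about 26% in these data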;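 note: 0% = nicotinamide-treated wells and 100% = cells grown without nicotinamide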
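assay system = DeaD-strain S. cerevisiae | measured by = absorbance at 615 nm | probe or stimulus = nicotinamide 1.5 mM | buffer or medium = CSMM-D glucose medium, restrictive | times = 48 h at 30 °C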
Efa HMGR inh – inhibitors of class II HMG-CoA reductase from Enterococcus faecalis. purified E. faecalis HMGR, NADPH absorbance 340 nm kinetic. inhibition, % at 10 µM. actives 0.41% (n = 190,000);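 active = inhibition above a set limit, the median over all tested compounds plus 3 SD, cut at about 9.5% in these data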;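 note: enzyme runs in reverse so mevalonate oxidation gives rising NADPH absorbance; 0% = complete reaction with DMSO and 100% = background rate lacking mevalonate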
SDO1 rescue DR – confirmation of growth rescue in SDO1-depleted yeast, bone marrow failure. AID 949. S. cerevisiae JHY4D (SDO1-depleted) growth rescue, OD600, 30 h; active compounds read high; efflux-deficient strain, SNQ2 and PDR5 mutated. shares compounds with SDO1 yeast rescue. actives 44% (n = 440). OD recovery (no concentration beside the values);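 active = yeast growth recovered at 30 hours, either rising with dose fitted slope above 0.001 or with average optical density gain above 0.07, some results past the limit were not filed as active; inactive = growth falling with dose or no effect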;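 note: gain in OD600 from 0 h to 30 h averaged across all seven doses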
Numbers without * were called inactive; x = no result shown. Most compounds without a hit are left out; they make up all but 1.3% or so of the library.

SMILES	SDO1 yeast rescue	Yeast growth inh	Yeast life ext	Efa HMGR inh	SDO1 rescue DR
C=CCn1c(=O)[nH]c2cc(C(=O)N3CCN(c4cccc(Cl)c4)CC3)ccc2c1=O	-0.42	-21.3	-3.0	-0.7	x
Cc1ccc2nc(/C(C#N)=C\c3ccc(N4CCOCC4)o3)[nH]c2c1	-2.06	-29.0	x	-0.1	x
O=C(COC(=O)c1ccc(CO)cc1)Nc1ccc(OC(F)F)cc1	x	x	x	-2.2	x
c1ccc(CSc2ccc(-c3cccs3)nn2)cc1	0.26	-21.9	-4.1	-1.7	x
O=C(CCCN1C(=O)/C(=C\c2ccco2)SC1=S)Nc1ccc2ccccc2c1	-0.86	-15.2	-0.7	-4.5	x
CSc1nsc(SC)c1C(=O)N1CCN(S(=O)(=O)c2ccc(C)cc2)C1C (centres undefined)	3.85*	-24.2	-24.8	-2.8	0.0533
CC1=NNC(=O)C(CC(=O)Nc2ccc(Cl)c(Cl)c2)C1 (centres undefined)	1.41	0.2	-6.1	-9.1	x
CCOC(=O)C1CCCN(C(=O)Nc2cccc(Cl)c2)C1 (centres undefined)	2.34	-44.3	9.3	1.5	0.065
COc1cc(O)oc1C=Nc1ccc(C(=O)O)cc1	x	x	x	-8.3	x
CC(C)CC(NC(=O)c1ccccc1)C(=O)OCC(=O)Nc1ccc(S(N)(=O)=O)cc1 (centres undefined)	x	x	x	-5.4	x
COC(=O)Cn1cc(/C=N/NC(=O)c2ccc(C#N)cc2F)c2ccccc21	4.05*	-43.1	-12.0	-0.6	0.0694
CCC(C)[C@H](NC(=O)NCCCN1CCOCC1)C(=O)OC (some centres undefined)	5.59*	-6.0	-5.9	-6.8	0.065
Cc1nc2ncnn2c(C)c1CCC(=O)O	3.87*	-17.4	-1.4	-5.3	0.0989*
N#Cc1cc2c(nc1SCC(=O)Nc1sc3c(c1C#N)CCC3)CCC2	1.12	-30.2	-7.0	-4.7	0.0241
Cc1ccc(C(=O)N(Cc2ccc3c(c2)OCO3)Cc2nc3ccccc3c(=O)[nH]2)cc1	8.46*	-24.1	-8.3	3.4	0.0905*
CC(C)(C#CC(O)(c1ccccc1)c1ccccc1)N1CCCC1	x	x	x	-3.6	x
COc1ccccc1/C=C/C(=O)NC(=S)Nc1ccc(S(=O)(=O)N(C)c2ccccc2)cc1	2.02	-33.2	17.2	-3.1	0.0473
Cc1cc(Cl)ccc1NC(=S)NCCN1CCOCC1	0.78	-12.9	1.4	1.4	x
COc1ccccc1N=C(C)C1=C(O)CC(c2ccccc2)CC1=O (centres undefined)	x	x	x	-2.6	x
O=C(c1cccc(F)c1)N1CCCC(C(=O)N2CCCC2)C1 (centres undefined)	0.13	31.1	-2.5	-0.8	0.0832*
Cc1cc(C)nc(N(C#N)S(=O)(=O)c2ccc(Br)cc2)n1	12*	-21.5	3.7	-2.7	0.0373
CC1CCN(c2ccc(C(=O)NCc3ccco3)cc2[N+](=O)[O-])CC1	10.6*	-15.7	2.0	-3.8	0.0952*
CC(OC(=O)c1c2c(nc3ccccc13)/C(=C\c1ccc3c(c1)OCO3)CCC2)C(=O)Nc1ccc(S(N)(=O)=O)cc1 (centres undefined)	1.46	-15.8	-4.7	0.3	0.0846*
CC(C)=Cc1c(O)nc2ccccn2c1=O	x	x	x	-0.8	x
COc1ccc(CCNC(=O)c2cc(-c3cc(C)ccc3O)n[nH]2)cc1OC	0.48	-84.1	-4.8	-11.3	x
SMILES	SDO1 yeast rescue	Yeast growth inh	Yeast life ext	Efa HMGR inh	SDO1 rescue DR
COc1cccc2c(=O)c3ccoc3n(C)c12	x	x	x	-3.4	x
COC(=O)CSc1nc2ccccc2o1	0.33	-26.0	-25.9	-4.4	x
CCN1C(=O)C(O)(CC(=O)c2ccc(-n3cccc3)cc2)c2ccccc21 (centres undefined)	3.03*	-37.8	1.2	-4.5	0.101*
O=C(CSc1nnnn1-c1cccc2ccccc12)Nc1ccc(N2CCOCC2)c(Cl)c1	-0.67	-40.3	-3.5	-2.2	x
O=C(N=NC(=O)c1ccco1)c1ccc2c(O)n(N3C(=O)c4ccccc4C3=O)c(O)c2c1	3.51*	-34.4	0.9	-6.4	0.0749*
Cc1cccc(NC(=O)C2(c3ccc([N+](=O)[O-])cc3)CCCC2)c1	6.45*	-18.0	-2.9	1.9	0.0509
O=C(NCCCN1CCN(CCCNC(=O)c2cccc([N+](=O)[O-])c2)CC1)c1cccc([N+](=O)[O-])c1	11.3*	19.4	-2.1	-1.1	0.0546
FC(F)(F)c1ccccc1NC(=S)NC1CCN(Cc2ccccc2)CC1	x	x	x	0.1	x
COc1ccc(C(C2C(=O)CC(C)(C)CC2=O)C2C(=O)CC(C)(C)CC2=O)cc1COCC(F)(F)F	14.4*	-11.7	7.9	-4.7	0.0817*
CC(=O)N1NC(=Nc2ccccc2)SC1(C)C	x	x	x	-1.2	x
CSCCC(NS(=O)(=O)c1ccc(Cl)cc1)C(=O)OCC(=O)c1c(C)[nH]c2ccccc12 (centres undefined)	6.22*	-22.6	1.2	-0.7	0.053
Cc1ccc(N=C2SC(C(=O)Nc3ccc(OC(F)(F)F)cc3)C(N)=C2C(=O)Nc2c(C)cc(C)cc2C)cc1 (centres undefined)	-0.12	-30.4	5.0	1.9	x
COc1cccc(NC(=S)NNC(=O)C(C)n2nc(C)c([N+](=O)[O-])c2C)c1 (centres undefined)	4.03*	-35.1	-9.3	-6.3	0.0629
O=S(=O)(Nc1cccnc1)c1ccc(Cl)c(C(F)(F)F)c1	9.61*	-27.2	3.4	-0.7	0.058
COC(=O)CSCC(=O)Nc1nnc(-c2cccc(C)c2)s1	x	x	x	-4.3	x
O=C(CSc1nnc(CNc2cccc(Cl)c2)o1)OC1CCCCC1	11.6*	-27.1	5.0	-7.4	0.09*
CCOC(=O)C(C)c1nc2ccccc2[nH]c1=O (centres undefined)	0.44	-58.0	-13.8	1.9	x
CC1=C(C(=O)NCc2ccc3c(c2)OCO3)C2(CCC(C)CC2)OC1=O (centres undefined)	0.84	-37.6	-6.0	-3.6	0.0686
CSc1nc(N)nc(SCC(=O)c2ccc(C)cc2)c1C#N	1.33	-23.6	-4.8	-0.1	0.0762*
O=C(NCCc1nc2ccccc2[nH]1)/C(=C/c1ccco1)NC(=O)c1ccccc1Br	0.64	-21.7	2.5	0.9	x
CC(C)CNC(=O)NC1C(NC(=O)NCC(C)C)N(C)C(=O)N1C (centres undefined)	4.42*	-10.9	-19.1	-2.6	0.0728*
Cc1ccc(/C([O-])=C(/C(=S)NCc2ccc3c(c2)OCO3)[n+]2ccc(N(C)C)cc2)c(C)c1	x	x	x	0.6	x
Cc1cn(-c2ccccc2)c(C)c1/C=N\Nc1nc(N2CCOCC2)nc(N2CCOCC2)n1	x	x	x	2.1	x
Cc1ccc(Cn2c(Sc3ncccn3)nc3c2c(=O)[nH]c(=O)n3C)cc1	0.8	-47.3	-12.3	-1.2	x
COc1ccccc1OC(C)C(=O)O (centres undefined)	5.15*	4.3	-4.1	-6.4	0.0676
COC(=O)c1sccc1NC(=O)c1ccc(OC)c(OC)c1	1.37	-42.3	-15.7	-0.4	0.0473
O=[N+]([O-])c1ccc(Nc2ccccc2F)nc1	x	x	x	-0.7	x
Cn1c(C(=O)N2CCCC(C(=O)c3ccc(C(F)(F)F)cc3)C2)cc(=O)n(C)c1=O (centres undefined)	x	x	x	-3.1	x
O=C(Nc1ccc(N2CCCCC2)c(Cl)c1)c1ccc2c(c1)OCCO2	-1.21	-19.0	-13.4	-4.3	x

Screens (PubChem BioAssay)
